Among the data in ChEMBL document CHEMBL4177546, “Development of a Selective Inhibitor of Protein Arginine Deiminase 2” (J Med Chem, 2017) are Selectivity ratio and Activity values, retold here.

For test [1], the species on record is Homo sapiens. Description: Selectivity ratio of Kinact/Ki for recombinant His6-tagged PAD1 (unknown origin) to Kinact/Ki for recombinant His6-tagged PAD3 (unknown origin). In outline:
(§1)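 Enzyme at 2.0 μM (PAD1, PAD2, PAD4) or 5.0 μM (PAD3) incubated at 37 °C with various inhibitor concentrations in 50 mM HEPES, 10 mM CaCl₂, 2 mM DTT, pH 7.6. Timed aliquots moved into substrate mix: 10 mM BAEE, or 10 mM BAA for PAD3. […] Selectivity ratios taken from these values.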

The species named for test [2] is Homo sapiens. Description: Selectivity ratio of Kinact/Ki for recombinant full length N-terminal GST-tagged human PAD4 expressed in Escherichia coli Rosetta to Kinact/Ki for recombinant His6-tagged PAD3 (unknown origin). Summed up: as §1
The species named for test [3] is Homo sapiens. Description: Selectivity ratio of Kinact/Ki for recombinant human PAD2 expressed in Escherichia coli BL21(DE3)pLysS to Kinact/Ki for recombinant His6-tagged PAD3 (unknown origin). Summed up: as §1
The species named for test [4] is Homo sapiens. Kind of test: Selectivity ratio of Kinact/Ki for recombinant human PAD2 expressed in Escherichia coli BL21(DE3)pLysS cells to Kinact/Ki for recombinant full length N-terminal GST-tagged human PAD4 expressed in Escherichia coli Rosetta cells. Summed up:
as §1

For test [5], the species on record is Homo sapiens. Description: Selectivity ratio of Kinact/Ki for recombinant His6-tagged PAD3 (unknown origin) to Kinact/Ki for recombinant full length N-terminal GST-tagged human PAD4 expressed in Escherichia coli Rosetta cells. In outline:
as §1

The species entered for test [6] is Homo sapiens. Kind of test: Selectivity ratio of Kinact/Ki for recombinant human PAD2 expressed in Escherichia coli BL21(DE3)pLysS cells to Kinact/Ki for recombinant His6-tagged PAD1 (unknown origin). Summed up: as §1
The species named for test [7] is Homo sapiens. Description: Selectivity ratio of Kinact/Ki for recombinant His6-tagged PAD1 (unknown origin) to Kinact/Ki for recombinant full length N-terminal GST-tagged human PAD4 expressed in Escherichia coli Rosetta cells. In outline:
as §1

The target of test [8] is Protein-arginine deiminase type-2 (Homo sapiens, UniProt Q9Y2J8). Description: Binding affinity to human PAD2 expressed in HEK293T cells assessed as protein occupancy at 25 uM preincubated for 15 mins followed by ionomycin addition measured after 1 hr in presence of CaCl2 by RIBFA probe based SDS-PAGE analysis relative to control. Format: cell-based. Summed up:
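Adherent HEK293T/PAD2 cells at 80–90% confluence in HBS with 2 mM CaCl₂ at 37 °C. Inhibitor (in DMSO) added for 15 min, then ionomycin (0.5 μM final) for 1 h. Cells washed and lysed in 1% Triton X-100. Lysate (2 μg/μL) labelled with RIBFA probe (2 μM) plus 2 mM CaCl₂ for 1 h at 37 °C. Gel resolved and fluorescence scanned (~546/579 nm). PAD2 occupancy expressed relative to DMSO control.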

Sequence of Protein-arginine deiminase type-2 (Q9Y2J8 whole entry): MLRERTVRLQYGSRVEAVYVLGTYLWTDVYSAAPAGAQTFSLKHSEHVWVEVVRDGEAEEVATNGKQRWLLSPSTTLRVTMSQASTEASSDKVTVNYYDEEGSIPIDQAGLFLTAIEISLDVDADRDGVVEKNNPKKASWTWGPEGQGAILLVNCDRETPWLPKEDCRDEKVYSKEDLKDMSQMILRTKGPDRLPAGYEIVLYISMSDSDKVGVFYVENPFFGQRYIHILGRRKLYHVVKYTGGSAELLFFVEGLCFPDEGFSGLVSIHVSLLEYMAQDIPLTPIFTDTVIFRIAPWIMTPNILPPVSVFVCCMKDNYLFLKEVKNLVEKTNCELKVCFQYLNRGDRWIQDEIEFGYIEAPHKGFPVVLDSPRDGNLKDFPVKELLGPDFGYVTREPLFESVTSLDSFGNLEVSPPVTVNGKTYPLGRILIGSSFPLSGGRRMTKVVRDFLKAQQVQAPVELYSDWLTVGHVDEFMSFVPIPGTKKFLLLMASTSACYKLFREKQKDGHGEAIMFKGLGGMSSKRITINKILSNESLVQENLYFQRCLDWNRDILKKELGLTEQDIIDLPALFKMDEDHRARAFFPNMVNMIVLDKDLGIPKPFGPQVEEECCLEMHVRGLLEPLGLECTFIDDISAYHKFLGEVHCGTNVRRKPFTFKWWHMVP

Turning to `CCN1Cc2cccc(C(=O)N[C@@H](CCCNC(=N)CCl)c3nc4c(OC)cccc4n3C)c2C1=O`, the Selectivity ratio was 3.9 in the test listed under Homo sapiens [1], 1.3 in the test filed under Homo sapiens [2] and 5 in the test filed under Homo sapiens [3].
In the same order, the values of `CCN1Cc2cccc(C(=O)N[C@@H](CCCNC(=N)CCl)c3nc4ccccc4[nH]3)c2C1=O` are 4.3, 1.4 and 1.5.
In the same order, the values of `N=C(CCl)NCCC[C@H](NC(=O)c1cccc2c1C(=O)NC2)c1nc2ccccc2[nH]1` are 6.5, 2.1 and 2.3.
For `Cn1c([C@H](CCCNC(=N)CCl)NC(=O)c2ccccc2C(=O)O)nc2ccccc21` the same measures were 4.3, 1 and 1.9.
Consider `COc1ccc2[nH]c([C@H](CCCNC(=N)CF)NC(=O)c3cccc4c3C(=O)NC4)nc2c1`, for which the Selectivity ratio in the test filed under Homo sapiens [1] is 13; in the test listed under Homo sapiens [4], 95; in the test filed under Homo sapiens [2], 3.5; in the test listed under Homo sapiens [3] it was 5.4 to 114.
Consider `CCN1Cc2cccc(C(=O)N[C@@H](CCCNC(=N)CF)c3nc4ccccc4n3CC)c2C1=O`, for which the Selectivity ratio was 33 in the test filed under Homo sapiens [4], 1 in the test filed under Homo sapiens [5], 2 in the test filed under Homo sapiens [6] and 19 in the test filed under Homo sapiens [7].
For the compound `COc1cccc2c1nc([C@H](CCCNC(=N)CF)NC(=O)c1cccc3c1C(=O)N(C)C3)n2C`, the Selectivity ratio turned out to be 30 in the test listed under Homo sapiens [1], 1.1 in the test listed under Homo sapiens [2] and 106 in the test filed under Homo sapiens [3]. Moreover, in test [8], the Activity was < 37%.
Consider `N=C(CF)NCCC[C@H](NC(=O)c1cccc2c1C(=O)NC2)c1nc2ccccc2[nH]1`, for which the Selectivity ratio in the test listed under Homo sapiens [1] came out at 24; in the test listed under Homo sapiens [2], 10; in the test listed under Homo sapiens [3] it was 3.3.
With `CCn1c([C@H](CCCNC(=N)CF)NC(=O)c2ccccc2C(=O)O)nc2ccccc21`, the Selectivity ratio in the test filed under Homo sapiens [4] was 31; in the test listed under Homo sapiens [5] it was 1.7; in the test filed under Homo sapiens [3], 18; in the test listed under Homo sapiens [7] it was 39.
Turning to `CCn1c([C@H](CCCNC(=N)CF)NC(=O)c2cccc3c2C(=O)NC3)nc2ccccc21`, the Selectivity ratio in the test listed under Homo sapiens [1] came out at 37; in the test filed under Homo sapiens [4], 33; in the test filed under Homo sapiens [2], 1.7; in the test filed under Homo sapiens [3] it was 56; in the test filed under Homo sapiens [6], 2.
For the compound `CCn1c([C@H](CCCNC(=N)CCl)NC(=O)c2ccccc2C(=O)O)nc2ccccc21`, the Selectivity ratio in the test listed under Homo sapiens [1] worked out at 4.3; in the test filed under Homo sapiens [2] it was 1.2; in the test filed under Homo sapiens [3], 1.6.
`CCN1Cc2cccc(C(=O)N[C@@H](CCCNC(=N)CF)c3nc4cc(OC)ccc4n3C)c2C1=O`: the Selectivity ratio in the test listed under Homo sapiens [1] was 47; in the test listed under Homo sapiens [2], 3.8; in the test filed under Homo sapiens [3] it was 125.
In the case of `COc1ccc2[nH]c([C@H](CCCNC(=N)CCl)NC(=O)c3cccc4c3C(=O)NC4)nc2c1`, the Selectivity ratio was 7.3 in the test filed under Homo sapiens [1], 95 in the test filed under Homo sapiens [4], 2.2 in the test filed under Homo sapiens [2] and 3.5 to 114 in the test listed under Homo sapiens [3].
As to `CCN1Cc2cccc(C(=O)N[C@@H](CCCNC(=N)CCl)c3nc4ccccc4n3C)c2C1=O`, the Selectivity ratio in the test listed under Homo sapiens [1] stood at 21; in the test filed under Homo sapiens [2], 1.2; in the test filed under Homo sapiens [3] it was 19.
Take `CCN1Cc2cccc(C(=O)N[C@@H](CCCNC(=N)CF)c3nc4c(OC)cccc4n3C)c2C1=O`: the Selectivity ratio worked out at 85 in the test filed under Homo sapiens [4]; 1 in the test listed under Homo sapiens [5]; 85 in the test listed under Homo sapiens [3]; 5 in the test listed under Homo sapiens [6]; 16 in the test filed under Homo sapiens [7]. In addition, the Activity in test [8] was < 37%.
As for `CCOc1cccc2c1nc([C@H](CCCNC(=N)CCl)NC(=O)c1cccc3c1C(=O)N(CC)C3)n2C`, the Selectivity ratio in the test listed under Homo sapiens [4] stood at 43; in the test listed under Homo sapiens [5] it was 5.5; in the test listed under Homo sapiens [7], 12.
Take `CCN1Cc2cccc(C(=O)N[C@@H](CCCNC(=N)CF)c3nc4ccccc4n3C(C)C)c2C1=O`: the Selectivity ratio in the test filed under Homo sapiens [4] is 22; in the test listed under Homo sapiens [5], 3.4; in the test filed under Homo sapiens [7], 10.
For `COc1cccc2[nH]c([C@H](CCCNC(=N)CF)NC(=O)c3cccc4c3C(=O)NC4)nc12` the same measures were 8, 3.8 and 42.
For `CCN1Cc2cccc(C(=O)N[C@@H](CCCNC(=N)CCl)c3nc4ccccc4n3CC)c2C1=O` the same measures were 14, 2.1 and 18.
`CC(C)n1c([C@H](CCCNC(=N)CF)NC(=O)c2cccc3c2C(=O)NC3)nc2ccccc21`: the Selectivity ratio stood at 12 in the test filed under Homo sapiens [1], 2.4 in the test filed under Homo sapiens [2] and 20 in the test filed under Homo sapiens [3].
For the compound `CCN1Cc2cccc(C(=O)N[C@@H](CCCNC(=N)CF)c3nc4ccccc4n3C)c2C1=O`, the values for the Selectivity ratio in the test filed under Homo sapiens [4], in the test listed under Homo sapiens [5] and in the test listed under Homo sapiens [7] were 11, 1.9 and 6.1, respectively.
Consider `Cn1c([C@H](CCCNC(=N)CF)NC(=O)c2cccc3c2C(=O)NC3)nc2ccccc21`, for which the figures for the Selectivity ratio in the test filed under Homo sapiens [1], in the test listed under Homo sapiens [2] and in the test listed under Homo sapiens [3] were 25, 1 and 8.9, respectively.
Regarding `CCn1c([C@H](CCCNC(=N)CCl)NC(=O)c2cccc3c2C(=O)NC3)nc2c(OC)cccc21`, the Selectivity ratio in the test listed under Homo sapiens [4] was determined as 19; in the test filed under Homo sapiens [5], 2.9; in the test filed under Homo sapiens [7], 50.
In the same order, the values of `CCn1c([C@H](CCCNC(=N)CCl)NC(=O)c2cccc3c2C(=O)NC3)nc2cc(OC)ccc21` are 16, 4.4 and 21.
In the same order, the values of `CCN1Cc2cccc(C(=O)N[C@@H](CCCNC(=N)CF)c3nc4cc(OC)ccc4n3CC)c2C1=O` are 70, 2.7 and 28.
Regarding `COc1cccc2c1nc([C@H](CCCNC(=N)CCl)NC(=O)c1cccc3c1C(=O)N(C)C3)n2C`, the Selectivity ratio in the test filed under Homo sapiens [4] is 11; in the test filed under Homo sapiens [5] it was 2.2; in the test filed under Homo sapiens [7], 6.8.
`COc1cccc2c1nc([C@H](CCCNC(=N)CF)NC(=O)c1cccc3c1C(=O)N(C1CC1)C3)n2C`: the Selectivity ratio in the test listed under Homo sapiens [1] came to 38; in the test filed under Homo sapiens [2] it was 3.8; in the test filed under Homo sapiens [3], 77. Also, the Activity in test [8] was < 37%.
On to `CCN1Cc2cccc(C(=O)N[C@@H](CCCNC(=N)CF)c3nc4c(OC)cccc4[nH]3)c2C1=O`, for which the Selectivity ratio in the test listed under Homo sapiens [4] was 32; in the test filed under Homo sapiens [5], 12; in the test listed under Homo sapiens [7], 107.
In the same order, the values of `Cn1c([C@H](CCCNC(=N)CCl)NC(=O)c2cccc3c2C(=O)NC3)nc2ccccc21` are 3.1, 2 and 61.
For `CCN1Cc2cccc(C(=O)N[C@@H](CCCNC(=N)CF)c3nc4cc(OC)ccc4[nH]3)c2C1=O` the same measures were 6.3, 3.6 and 4.4.
For `COc1cccc2c1nc([C@H](CCCNC(=N)CCl)NC(=O)c1cccc3c1C(=O)N(C1CC1)C3)n2C` the same measures were 6.7, 1.1 and 4.7.
Turning to `COc1cccc2c1nc([C@H](CCCNC(=N)CF)NC(=O)c1cccc3c1C(=O)N(C(C)C)C3)n2C`, the Selectivity ratio stood at 32 in the test listed under Homo sapiens [1], 2.6 in the test filed under Homo sapiens [2] and 58 in the test listed under Homo sapiens [3]. In test [8], the Activity is < 37%.
For `COc1cccc2c1nc([C@H](CCCNC(=N)CCl)NC(=O)c1cccc3c1C(=O)NC3)n2C`, the Selectivity ratio in the test listed under Homo sapiens [1] was 3.9; in the test filed under Homo sapiens [2], 1.3; in the test filed under Homo sapiens [3], 3.9.
